Results from ChEMBL document CHEMBL5120934, “Development of Urea-Bond-Containing Michael Acceptors as Antitrypanosomal Agents Targeting Rhodesain” (ACS Med Chem Lett, 2022).
pEC50: −log10 of the molar value.

Legend:
[1] = target: Replicase polyprotein 1ab (Severe acute respiratory syndrome coronavirus 2) (UniProt P0DTD1); test: Inhibition of C-terminal His-tagged SARS-CoV-2 MPro expressed in Escherichia coli BL21(DE3) at 100 uM using Dabcyl-KTSAVLQSGFRKME-Edans as fluorogenic substrate incubated for 10 mins by FRET assay
Procedure, shortened: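 Single-concentration preliminary screen of viral main protease at 100 μM. Read-out is percentage inhibition of protease activity. No follow-up dilution series or mode-of-inhibition kinetics were run.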

[2] = target: Rhodesain (Trypanosoma brucei rhodesiense) (UniProt Q95PM0); test: Inhibition of Trypanosoma brucei rhodesiense rhodesain at 0.1 uM using Cbz-Phe-Arg-AMC as fluorogenic substrate measured for 10 mins every 30 seconds by fluorescence microplate reader assay
Procedure, shortened: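 Single-concentration fluorogenic screen against rhodesain with the substrate Cbz-Phe-Arg-AMC, each compound at 0.1 μM. DMSO served as the negative control and E-64 as the positive control. The read-out was percentage inhibition.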

[3] = target: Rhodesain (Trypanosoma brucei rhodesiense) (UniProt Q95PM0); test: Binding affinity to recombinant Trypanosoma brucei rhodesiense rhodesain assessed as Kinact using Cbz-Phe-Arg-AMC as fluorogenic substrate measured for 10 mins every 30 seconds by fluorescence microplate reader assay
Procedure, shortened: (§1)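 Rhodesain activity was followed fluorogenically with the substrate Cbz-Phe-Arg-AMC. Inhibitors were serially diluted and assayed down to the concentration giving minimal inhibition. Irreversible inhibition was characterized by Ki and kinact (the rate of covalent E-I complex formation), and k2nd was calculated as kinact/Ki.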

[4] = target: Rhodesain (Trypanosoma brucei rhodesiense) (UniProt Q95PM0); test: Binding affinity to recombinant Trypanosoma brucei rhodesiense rhodesain assessed as binding constant measured at second inhibition step using Cbz-Phe-Arg-AMC as fluorogenic substrate measured for 10 mins every 30 seconds by fluorescence microplate reader assay; procedure, shortened: as §1
[5] = target: Rhodesain (Trypanosoma brucei rhodesiense) (UniProt Q95PM0); test: Inhibition of Trypanosoma brucei rhodesiense rhodesain expressed in pichia pastoris assessed as binding constant measured at second inhibition step using Z-Phe-Arg-N-methylcoumarin as substrate by fluorometric assay
Trypanosoma brucei = test: Antitrypanosomal activity against bloodstream form of Trypanosoma brucei; type: functional; conditions: read-out: ED50 (the source's name)

Chain of Rhodesain (Trypanosoma brucei rhodesiense) (Q95PM0 1-450): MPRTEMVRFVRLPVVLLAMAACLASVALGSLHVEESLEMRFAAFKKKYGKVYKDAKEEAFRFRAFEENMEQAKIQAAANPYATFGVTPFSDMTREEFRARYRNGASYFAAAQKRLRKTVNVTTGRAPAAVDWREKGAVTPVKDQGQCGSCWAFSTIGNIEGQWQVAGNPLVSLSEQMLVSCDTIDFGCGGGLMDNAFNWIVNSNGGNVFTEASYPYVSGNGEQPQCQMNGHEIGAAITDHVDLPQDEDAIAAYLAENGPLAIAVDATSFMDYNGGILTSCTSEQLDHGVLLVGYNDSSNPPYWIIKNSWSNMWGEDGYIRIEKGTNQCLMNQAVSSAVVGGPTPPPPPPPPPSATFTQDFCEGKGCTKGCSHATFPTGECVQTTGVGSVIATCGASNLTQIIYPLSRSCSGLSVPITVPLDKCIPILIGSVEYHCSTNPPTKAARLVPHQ

Row | SMILES | inhibition [1] [%] | inhibition [2] [%] | Kinact [3] [min⁻¹] | K [4] | K [5] | pEC50 (Trypanosoma brucei)
1 | CC(=O)/C=C/[C@H](CCc1ccccc1)NC(=O)[C@H](Cc1ccccc1)NC(=O)Nc1c(F)cccc1F | 33 | > 80 | 0.0022 | – | – | –
2 | CC(=O)/C=C/[C@H](CCc1ccccc1)NC(=O)[C@H](Cc1ccccc1)NC(=O)Nc1ccc(Cl)cc1C | 33 | > 80 | 0.0053 | 14700 10^3/M/min | – | –
3 | CN1CCN(C(=O)N[C@@H](Cc2ccccc2)C(=O)N[C@H](/C=C/S(=O)(=O)c2ccccc2)CCc2ccccc2)CC1 [K-777] | – | – | – | – | 9000 10^3/M/min | 6.05
4 | CC(=O)/C=C/[C@H](CCc1ccccc1)NC(=O)[C@H](Cc1ccccc1)NC(=O)Nc1ccc(C)cc1 | 33 | > 80 | 0.0023 | 10400 10^3/M/min | – | –
5 | COc1ccc(NC(=O)N[C@@H](Cc2ccccc2)C(=O)N[C@H](/C=C/C(C)=O)CCc2ccccc2)cc1 | 33 | > 80 | 0.0059 | – | – | –
6 | CC(=O)/C=C/[C@H](CCc1ccccc1)NC(=O)[C@H](Cc1ccccc1)NC(=O)Nc1ccc(Cl)cc1 | 33 | > 80 | 0.0023 | – | – | –
7 | CC(=O)/C=C/[C@H](CCc1ccccc1)NC(=O)[C@H](CC(C)C)NC(=O)Nc1ccc(Cl)cc1C | – | – | 0.0123 | 14000 10^3/M/min | – | –
8 | CC(=O)/C=C/[C@H](CCc1ccccc1)NC(=O)[C@H](Cc1ccccc1)NC(=O)Nc1cccc2ccccc12 | 33 | > 80 | 0.0084 | – | – | –
9 | CC(=O)/C=C/[C@H](CCc1ccccc1)NC(=O)[C@H](Cc1ccccc1)NC(=O)Nc1ccc(F)cc1 | 33 | > 80 | 0.0021 | – | – | –
10 | CC(=O)/C=C/[C@H](CCc1ccccc1)NC(=O)[C@H](Cc1ccccc1)NC(=O)Nc1ccccc1 | 33 | > 80 | 0.0021 | 16700 10^3/M/min | – | –
11 | CC(=O)/C=C/[C@H](CCc1ccccc1)NC(=O)[C@H](Cc1ccccc1)NC(=O)Nc1ccc(Cl)cc1C(F)(F)F | 33 | > 80 | 0.006 | – | – | –
12 | CC(=O)/C=C/[C@H](CCc1ccccc1)NC(=O)[C@H](CC(C)C)NC(=O)Nc1ccc(C)cc1 | – | – | 0.0042 | 10400 10^3/M/min | – | –
